Data set [1] in a line: Stability of the compound in artificial intestinal juice measured every 2 hrs for 12 hrs by HPLC analysis. Conditions: simulated gi fluid. The data set is classed as physicochemical.
Data set [2] has as its system Staphylococcus epidermidis. Briefly: Antimicrobial activity against Staphylococcus epidermidis after 24 hrs by broth microdilution method. Format: functional. The procedure, abridged:
(§1)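 Broth microdilution following NCCLS M7-A4; ATCC strains and clinical isolates from a provincial hospital.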

In data set [3] the test system is Escherichia coli. Put plainly: Antimicrobial activity against Escherichia coli isolate 1 after 24 hrs by broth microdilution method. Format: functional. To be noted: isolate 1, 24 h. The procedure, abridged: as §1
The test system of data set [4] is Staphylococcus aureus. Put plainly: Antimicrobial activity against Staphylococcus aureus after 24 hrs by broth microdilution method. Format: functional. The procedure, abridged: as §1
Data set [5] can be described thus: Solubility of the compound in artificial intestinal juice measured every 2 hrs for 12 hrs by HPLC analysis. The data set is classed as physicochemical. To be noted: simulated gi fluid.
The nature of data set [6]: Stability of the compound in artificial gastric juice measured every 2 hrs for 12 hrs by HPLC analysis. The data set is classed as ADME. To be noted: simulated gi fluid.
Data set [7] concerns Staphylococcus aureus. Put plainly: Antimicrobial activity against methicillin-resistant Staphylococcus aureus after 24 hrs by broth microdilution method. The data set is classed as functional. The essentials:
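Broth microdilution following NCCLS M7-A4, using ATCC strains and clinical isolates from a provincial hospital.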

Data set [8] is described as follows: Solubility of the compound in artificial gastric juice measured every 2 hrs for 12 hrs by HPLC analysis. Format: ADME. To be noted: simulated gi fluid.
Data set [9] relates to Staphylococcus aureus. Put plainly: Antimicrobial activity against methicillin-susceptible Staphylococcus aureus after 24 hrs by broth microdilution method. The data set is classed as functional. The essentials: as §1
For data set [10], the system named is Escherichia coli. Put plainly: Antimicrobial activity against Escherichia coli isolate 2 after 24 hrs by broth microdilution method. The data set is classed as functional. Conditions: isolate 2, 24 h. The procedure, abridged:
as §1

Data set [11] in a line: Volume of distribution at steady state in Sprague-Dawley rat at 5 mg/kg, iv. Format: ADME, organism-based. Details: dose 5 mg/kg, route intravenous. To be noted: in vivo, read-out: Vdss.
The nature of data set [12]: AUC (0 to infinity) in Sprague-Dawley rat at 5 mg/kg, iv. The data set is classed as ADME, organism-based. Details: time infinity, dose 5 mg/kg, route intravenous. To be noted: plasma.
The nature of data set [13]: AUC (0 to infinity) in Sprague-Dawley rat at 25 mg/kg, po. Details: dose 25 mg/kg, route oral, time infinity. Conditions: plasma. The data set is classed as ADME, organism-based.
A short description of data set [14]: Mean residence time (0 to t) in Sprague-Dawley rat at 5 mg/kg, iv. Also noted: dose 5 mg/kg, route intravenous. The data set is classed as ADME, organism-based. Conditions: in vivo.
Data set [15] can be described thus: Half life in Sprague-Dawley rat at 25 mg/kg, po. Format: ADME, organism-based. Also noted: dose 25 mg/kg, route oral. To be noted: in vivo.
Data set [16] can be described thus: Cmax in Sprague-Dawley rat at 25 mg/kg, po. Conditions: in vivo. The data set is classed as ADME, organism-based. Also noted: dose 25 mg/kg, route oral.
The nature of data set [17]: Half life in Sprague-Dawley rat at 5 mg/kg, iv. Format: ADME, organism-based. Details: dose 5 mg/kg, route intravenous. To be noted: in vivo.
Data set [18] can be described thus: Oral bioavailability in Sprague-Dawley rat at 25 mg/kg. The data set is classed as ADME, organism-based. To be noted: in vivo.
A short description of data set [19]: Clearance in Sprague-Dawley rat at 5 mg/kg, iv. Details: dose 5 mg/kg, route intravenous. The data set is classed as ADME, organism-based. Conditions: in vivo.
The target of data set [20] is T1, hERG (KCNH2) (Homo sapiens, UniProt Q12809). Briefly: Inhibition of human ERG at 1 uM.
T1 sequence (Q12809 whole entry): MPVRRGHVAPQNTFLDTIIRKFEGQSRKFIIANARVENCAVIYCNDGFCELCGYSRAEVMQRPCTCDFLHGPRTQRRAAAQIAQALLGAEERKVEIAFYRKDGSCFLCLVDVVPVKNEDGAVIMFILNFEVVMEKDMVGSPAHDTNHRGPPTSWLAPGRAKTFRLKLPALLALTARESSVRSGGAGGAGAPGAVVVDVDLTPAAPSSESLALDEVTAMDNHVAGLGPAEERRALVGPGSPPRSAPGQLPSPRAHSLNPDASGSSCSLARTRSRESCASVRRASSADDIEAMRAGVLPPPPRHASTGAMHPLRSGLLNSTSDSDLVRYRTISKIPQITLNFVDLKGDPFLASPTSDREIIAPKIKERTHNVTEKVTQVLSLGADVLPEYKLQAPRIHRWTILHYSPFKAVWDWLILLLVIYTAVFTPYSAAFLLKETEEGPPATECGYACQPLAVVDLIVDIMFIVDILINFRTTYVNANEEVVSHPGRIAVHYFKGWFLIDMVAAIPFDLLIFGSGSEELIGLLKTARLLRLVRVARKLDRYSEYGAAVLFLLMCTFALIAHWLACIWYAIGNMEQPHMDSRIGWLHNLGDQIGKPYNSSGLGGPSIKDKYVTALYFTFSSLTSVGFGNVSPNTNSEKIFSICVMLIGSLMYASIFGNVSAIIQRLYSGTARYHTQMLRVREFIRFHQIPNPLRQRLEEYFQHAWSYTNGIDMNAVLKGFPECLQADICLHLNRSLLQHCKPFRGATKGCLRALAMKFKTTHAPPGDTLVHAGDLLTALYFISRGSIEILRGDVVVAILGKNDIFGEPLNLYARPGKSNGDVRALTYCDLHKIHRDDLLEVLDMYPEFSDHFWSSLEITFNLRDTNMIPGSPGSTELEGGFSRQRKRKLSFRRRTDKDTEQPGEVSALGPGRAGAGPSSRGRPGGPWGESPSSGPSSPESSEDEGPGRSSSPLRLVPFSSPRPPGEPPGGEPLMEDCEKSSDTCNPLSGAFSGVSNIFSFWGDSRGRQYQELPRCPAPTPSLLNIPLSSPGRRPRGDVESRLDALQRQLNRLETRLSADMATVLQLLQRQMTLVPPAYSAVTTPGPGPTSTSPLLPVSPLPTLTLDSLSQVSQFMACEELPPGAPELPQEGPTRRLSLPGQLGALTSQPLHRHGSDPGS
A short description of data set [21]: Mean residence time (0 to t) in Sprague-Dawley rat at 25 mg/kg, po. Format: ADME, organism-based. Details: dose 25 mg/kg, route oral. Conditions: in vivo.
Data set [22] is described as follows: AUC (0 to t) in Sprague-Dawley rat at 25 mg/kg, po. Format: ADME, organism-based. Details: dose 25 mg/kg, route oral. Conditions: plasma.
For data set [23], the target named is T1, hERG (KCNH2). Put plainly: Inhibition of human ERG at 10 uM.
Data set [24] can be described thus: AUC (0 to t) in Sprague-Dawley rat at 5 mg/kg, iv. The data set is classed as ADME, organism-based. Details: dose 5 mg/kg, route intravenous. Conditions: plasma.
Data set [25] is described as follows: Tmax in Sprague-Dawley rat at 25 mg/kg, po. The data set is classed as ADME, organism-based. Also noted: dose 25 mg/kg, route oral. To be noted: in vivo.

Each structure is given as a SMILES string. In brackets after ≈: the same amount, converted by molar mass. Bounds are passed on as bounds.

In the case of `CCCC[C@H](CN(O)C=O)C(=O)N1CC=C[C@H]1C(=O)Nc1ccc(F)cn1`, the Stability result in data set [1] and in data set [6] was “Stable” throughout. Besides, the MIC in [2] was 0.5 µg/mL (≈ 1.32 µM); with Escherichia coli [3], more than 64 µg/mL; with Staphylococcus aureus [4], 0.5 µg/mL (≈ 1.32 µM); in the data set on Staphylococcus aureus [7], 0.25 µg/mL (≈ 0.661 µM); with Staphylococcus aureus [9], 1 µg/mL (≈ 2.64 µM); against Escherichia coli [10] it was 64 µg/mL (≈ 169 µM). Further, the solubility entry in [5] and in [8] was “soluble” in each case.
For `CCCC[C@H](CN(O)C=O)C(=O)N1CC=C[C@H]1C(=O)Nc1ncc(C)s1`, in [11], the Vd was 1.01 L/kg. The AUC(0-inf) in data set [12] was 4930 ng·h/mL; in [13], 21900 ng·h/mL. In addition, the Stability result in data set [1] and in [6] was “Stable” throughout. Moreover, the MRT last was 0.952 h in data set [14] and 2.45 h in data set [21]. The half-life was 2.56 h in data set [15] and 4.08 h in data set [17]. In data set [16], this molecule returned a maximum concentration (Cmax) of 12400 ng/mL. The minimal inhibitory concentration (MIC) in data set [2] came out at 0.25 µg/mL (≈ 0.657 µM); against Escherichia coli [3], 32 µg/mL (≈ 84.1 µM); against Staphylococcus aureus [4] it was 0.0625 µg/mL (≈ 0.164 µM); in the data set on Staphylococcus aureus [7], 0.125 µg/mL (≈ 0.329 µM); in the data set with Staphylococcus aureus [9], 0.25 µg/mL (≈ 0.657 µM); in the data set with Escherichia coli [10] it was 16 µg/mL (≈ 42.1 µM). Besides, the bioavailability in data set [18] was determined as 88.7%. Moreover, the clearance in [19] is 17 mL/min/kg. Moreover, the inhibition at 1 µM on hERG (KCNH2) [20] was 5.7%. Besides, the AUC(0-t) in data set [22] is 21800 ng·h/mL; in [24], 4920 ng·h/mL. The solubility result in data set [5] and in data set [8] was “soluble” in each case. The molecule further had an inhibition at 10 µM at hERG (KCNH2) [23] of 5.5%. Further, the Tmax in [25] turned out to be 0.625 h.
